Shown are actives, neighbours in structure and some others; about 3.5% of the full set was active somewhere.
MrgX1 PAM: positive allosteric modulators of MrgX1, primary screen, HEK293 cells, Fluo-4 calcium flux; Mas-related G-protein coupled receptor member X1 (Homo sapiens), Q96LB2; FDSS; hits give high values; B-score at 10 µM; actives 0.63% (n = 310,000); AID 588675, 2011;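 active = plate-corrected calcium response at least 3 library SD above typical, normal starting fluorescence, not activating the receptor alone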;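 also: compound read alongside a low EC10 to EC30 dose of BAM8-22 agonist; peak minus trough fluorescence over baseline measured at the second addition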
Target sequence (Q96LB2 whole entry, looked up): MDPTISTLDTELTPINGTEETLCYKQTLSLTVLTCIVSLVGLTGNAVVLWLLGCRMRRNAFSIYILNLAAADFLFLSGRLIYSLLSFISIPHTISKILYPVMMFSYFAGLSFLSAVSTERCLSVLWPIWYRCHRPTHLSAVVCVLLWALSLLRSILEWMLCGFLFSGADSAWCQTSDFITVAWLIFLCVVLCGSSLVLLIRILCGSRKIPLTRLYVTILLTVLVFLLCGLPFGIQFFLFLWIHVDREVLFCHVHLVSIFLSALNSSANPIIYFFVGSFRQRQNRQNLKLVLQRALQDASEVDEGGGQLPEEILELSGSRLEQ
RGS4 pot: RGS4 potentiators or activators, primary screen, cell-based, HEK293 M3R inducible RGS4, calcium flux | actives 0.92% (n = 310,000) | B-score at 10 µM | carbachol calcium flux Fluo4; hits give low values | AID 463111, 2010;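 active = B-score of the integrated calcium signal more than 4 SD below the library mean, with starting fluorescence not abnormally high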;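 also: negative B-score means reduced calcium response which marks RGS4 activation or potentiation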
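System – HEK293 FlpIn-TREx cells, stable M3R, doxycycline-inducible RGS4 · Reagent – ECmax carbachol challenge · Times – compound preincubation 20 min at room temperature before agonist · Technique – Fluo4 fluorescence kinetic imaging of calcium · Measure – B score of integrated Fluo4 ratio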
MrgX1 ag: agonists of human MrgX1 receptor, primary screen, HEK293 cells, Fluo-4 calcium flux; Fluo-4 calcium fluorescence, agonist mode; hits give high values; B-score at 10 µM; actives 0.44% (n = 310,000);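 active = calcium response B-score plate-corrected fluorescence ratio at least 3 library SD, with starting fluorescence B-score inside 5 SD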
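Assay system: MrgX1-expressing HEK293 cells / Amount: fifteen thousand cells per well / Doses: test compound in the initial addition of three / Timing: cells plated overnight, dye loaded 0.5 h 37 °C, 0.5 h room temperature / Technique: kinetic calcium dye fluorescence, Fluo-4 NW / Control set: positive and negative controls per plate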
MrgX1 antagonist: antagonists of human MrgX1 receptor, primary screen, HEK293 cells, Fluo-4 calcium flux. actives 1.3% (n = 310,000). BAM8-22 antagonism; hits give low values. B-score at 10 µM. Mas-related G-protein coupled receptor member X1 (Homo sapiens), Q96LB2;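 active = calcium-response B-score plate-corrected more than 3 library SD below zero, starting fluorescence within 5 deviations, no agonist response on first addition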;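 also: peak minus trough fluorescence over baseline after final BAM8-22 challenge near maximal dose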
RGS4 inh: RGS4 inhibitors, primary screen, cell-based, HEK293 M3R inducible RGS4, calcium flux | Regulator of G-protein signaling 4 (Homo sapiens), P49798 | Fluo-4 calcium flux; hits give high values; triggered by carbachol at its EC20 | B-score at 10 µM | actives 0.45% (n = 310,000) | AID 463165, 2010;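 active = B-score, a plate-corrected calcium signal, over three deviations above library mean, with baseline fluorescence within five deviations of library mean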;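 also: RGS4 expression induced by doxycycline in cells with stable M3 receptor; B-score is computed from the integrated fluorescence ratio over baseline after carbachol; higher B-score means a larger calcium signal and so more RGS4 inhibition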
Target sequence (P49798 whole entry, looked up): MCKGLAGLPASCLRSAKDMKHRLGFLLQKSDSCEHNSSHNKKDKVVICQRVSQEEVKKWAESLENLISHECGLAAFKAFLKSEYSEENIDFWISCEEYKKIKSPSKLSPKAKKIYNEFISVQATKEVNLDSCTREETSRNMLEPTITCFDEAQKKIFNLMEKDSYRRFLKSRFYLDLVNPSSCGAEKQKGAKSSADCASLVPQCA
RGS4 inh valid: enhanced carbachol calcium response, M3R/RGS4 cells, RGS4 inhibitor project, cell-based, validation screen, HEK293 M3R/RGS4, calcium flux; carbachol calcium Fluo-4 fluorescence; carbachol added at its EC20; 0 = buffer wells, 100 = carbachol control; calcium response, % at 10 µM; actives 65% (n = 1,700); shares compounds with RGS4 inh;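 active = duplicate-averaged calcium response above the buffer-only control mean plus 5 SD of those controls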;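 also: integrated fluorescence ratio F max minus min over baseline F0; higher response in RGS4-induced cells means RGS4 inhibition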
RGS4 uninduced: carbachol calcium response in non-induced M3R cells, confirmation, counter-screen for RGS4 inhibitor project, cell-based, HEK293 M3R; shares compounds with RGS4 inh; activity (percent), % at 10 µM; actives 20% (n = 1,900); carbachol calcium Fluo-4; submaximal (EC20) carbachol stimulus; buffer wells 0%, carbachol control wells 100%; call rule not given here;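 also: RGS4 induction absent so cells express M3R without RGS4; higher means more calcium signal and flags a non-specific hit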
RGS4 inh ctr2: signal in non-induced cells without carbachol, RGS4 inhibitor counter-screen | AID 493001 | shares compounds with RGS4 inh | HEK293 M3R/RGS4 non-induced, Fluo-4 calcium, no carbachol; normalised: buffer wells 0%, carbachol wells 100% | calcium response (agonist-mode artifact), % at 10 µM | actives 22% (n = 1,900);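 active = duplicate-averaged calcium rise in uninduced cells above buffer wells' mean plus 5 SD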
Numbers without * were called inactive; i = inactive; · = no result given.

SMILES	MrgX1 PAM	RGS4 pot	MrgX1 ag	MrgX1 antagonist	RGS4 inh	RGS4 inh valid	RGS4 uninduced	RGS4 inh ctr2
Cc1ccccc1N(CC(=O)NCc1ccco1)C(=O)CNS(=O)(=O)c1ccc(F)cc1	i	i	i	i	i	i	i	i
CCOC(=O)N1CCN(S(=O)(=O)N2CCCC(C(=O)NCCc3ccc(OCC)c(OCC)c3)C2)CC1 (stereo not given)	i	i	i	i	i	·	·	·
Cc1cc(C)cc(OCc2ccc(C(=O)NN)o2)c1	i	i	i	i	i	·	·	·
CC(C)OP(=O)(OC(C)C)/C(C=O)=N\Nc1ccc([N+](=O)[O-])cc1	i	i	i	i	6.6*	13%*	i	i
Cc1cccc(NS(=O)(=O)c2ccc(C(=O)N3CCCCCC3)cc2)c1C	i	i	i	i	i	·	·	·
Oc1c(Br)cc(Br)cc1CNc1ccc(F)cc1	i	i	i	i	6.5*	i	i	i
CCOC(=O)N1CCN(Cc2cn[nH]c2-c2ccc(-c3ccccc3)cc2)CC1	i	i	i	i	6.4*	5.5%*	i	i
NC(=O)CC(NC(=O)Cc1ccc(Br)cc1)c1ccc(NC2CCC2)c([N+](=O)[O-])c1 (stereo not given)	i	i	i	i	i	·	i	i
O=C1NC[C@@H](Cc2cccc3ccccc23)N(CCC23CC4CC(CC(C4)C2)C3)C1=O	i	i	i	i	4.8*	12%*	32%*	i
CC(=O)c1cc(CC=C(C)C)c(O)c(CC=C(C)C)c1O	i	i	i	i	i	·	·	·
COc1ccc(CCN(C)C(=O)c2oc3ccccc3c2C)cc1OC	i	i	i	i	i	·	·	·
Cc1cc(C(=O)NNC(=S)NC2CCCCC2)cs1	i	i	i	i	i	·	·	·
COc1ccc(/C=C2\SC(c3ccc(C)cc3)=NC2=O)cc1OC	i	i	i	i	i	·	·	·
CCCN1C(=O)/C(=C/c2nc3ccccc3c(=O)[nH]2)c2cc(C)ccc21	i	i	i	i	9.5*	26%*	58%*	i
CC(=O)Nc1ccc(NC(=O)COC(=O)/C(=C/c2ccccc2)n2nnnc2C)cc1	i	i	i	i	6.4*	18%*	i	i
Oc1ccc(Nc2nc(-c3ccc(O)cc3)cs2)cc1	i	i	i	i	i	i	i	i
COc1cc(C(=O)NCCCC2CCCC2)ccc1OC1CCN(C(C)=O)CC1	·	i	·	·	i	·	·	·
O=C(Nc1ccccc1)C1=C(c2ccccc2)S(=O)(=O)CCS1(=O)=O	·	i	·	·	23*	47%*	i	i
COc1ccc2c(c1)CCc1sc(NC(=O)c3ccco3)nc1-2	i	i	i	i	6.6*	26%*	32%*	i
CCOC(=O)[C@@H]1[C@H]2COc3ccccc3[C@H]2N2C(=O)N(c3ccc(F)cc3)C(=O)[C@]12C	i	i	i	i	i	i	i	i
Cc1ccc2cc(CN(Cc3ccc4c(c3)OCO4)Cc3nnnn3Cc3ccco3)c(=O)[nH]c2c1	i	i	i	i	i	i	i	8.5%*
CCOC(=O)c1ccc(Nc2nc(N)c3cc(OC)c(OC)cc3n2)cc1	i	i	i	i	i	·	·	·
O=C(O)c1cc2c(N3CCC(Cc4ccccc4)CC3)ncnc2s1	i	i	i	i	17*	58%*	50%*	i
CC(C)N1CCc2c(sc(NC(=S)NC(=O)c3ccccc3)c2C#N)C1	i	i	i	i	i	·	·	·
O=C(O)CN1C(=O)/C(=C\C(Br)=C\c2ccccc2)SC1=S	i	i	i	i	12*	54%*	i	i
SMILES	MrgX1 PAM	RGS4 pot	MrgX1 ag	MrgX1 antagonist	RGS4 inh	RGS4 inh valid	RGS4 uninduced	RGS4 inh ctr2
CC1CCCCN1C(=O)CSc1nc(C2CC2)nc2ccccc12 (stereo not given)	i	i	i	i	i	·	·	·
O=c1[nH]c(NCCCO)nc2c1C1(CCCC1)Cc1ccccc1-2	i	i	i	i	7.3*	31%*	i	30%*
CC1(C)CC(=O)C(C(C2=C(O)CC(C)(C)CC2=O)c2ccco2)C(=O)C1 (stereo not given)	i	i	i	i	7*	22%*	i	i
CCOC(=O)C1CCN(C(=O)C2CC(=O)N(c3ccc(C)cc3)C2)CC1 (stereo not given)	i	i	i	i	i	·	·	·
Cc1ccsc1/C=N/NC(=S)NCCc1ccccc1	i	i	i	i	8.6*	18%*	i	i
O=C(CSc1nnc(SCc2cccc3ccccc23)s1)N/N=C/c1c[nH]c2ccccc12	i	i	i	i	4.7*	20%*	i	i
O=C(NC(C(=O)N/N=C/c1c2ccccc2cc2ccccc12)c1n[nH]c(=O)c2ccccc12)c1ccccc1 (stereo not given)	i	i	i	i	i	i	i	128%*
Cc1sc2nc(-c3cccs3)oc(=O)c2c1C	i	i	i	i	i	·	·	·
C=CCN(CC=C)C(=O)c1ccc(OC2CCN(Cc3ccccn3)CC2)cc1	i	i	i	i	i	·	·	·
COC(=O)c1cc(C(=O)NCCC(C)C)cc([N+](=O)[O-])c1	i	i	i	i	i	·	·	·
O=C(COc1ccc(-n2ccnc2)cc1)Nc1cccc(Cl)c1	i	i	i	i	i	·	·	·
COc1ccc(-c2c(-c3ccc(OCC(=O)NN)cc3O)n[nH]c2C)cc1OC	i	i	i	i	i	·	·	·
CC1=NN(c2ccc(F)cc2)C(=O)C1C(c1cccc(O)c1)c1c(C)[nH]n(-c2ccc(F)cc2)c1=O (stereo not given)	i	i	i	i	9.7*	13%*	i	i

Screening data deposited in PubChem BioAssay by Johns Hopkins Ion Channel Center.
